# Data published in ChEMBL document CHEMBL3098013, “Novel pyrazole integrated 1,3,4-oxadiazoles: synthesis, characterization and antimicrobial evaluation” (2014).
# How the values were obtained:
# Format in all cases: functional
# [1] = system: Escherichia coli; assay: Antimicrobial activity against Escherichia coli MTCC 724 at 50 ug/ml after 24 hrs by disc diffusion method; conditions: MTCC 724, 24 h, read-out: DIZ
# Method in brief: (§1)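 Agar diffusion read-out is the diameter of the inhibition zone in mm. Each test was run in six replicates and reported as mean ± standard deviation, taken from at least three determinations.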
# [2] = system: Staphylococcus aureus; assay: Antimicrobial activity against Staphylococcus aureus MTCC 96 at 100 ug/ml after 24 hrs by disc diffusion method; conditions: MTCC 96, 24 h, read-out: DIZ; method in brief: as §1
# [3] = system: Aspergillus niger; assay: Antimicrobial activity against Aspergillus niger MTCC 281 at 50 ug/ml after 48 hrs by disc diffusion method; conditions: MTCC 281, 48 h, read-out: DIZ; method in brief: as §1
# [4] = system: Bacillus cereus; assay: Antimicrobial activity against Bacillus cereus MTCC 8372 at 50 ug/ml after 24 hrs by disc diffusion method; conditions: MTCC 8372, 24 h, read-out: DIZ; method in brief: as §1
# [5] = system: Staphylococcus aureus; assay: Antimicrobial activity against Staphylococcus aureus MTCC 96 at 50 ug/ml after 24 hrs by disc diffusion method; conditions: MTCC 96, 24 h, read-out: DIZ; method in brief: as §1
# [6] = system: Bacillus cereus; assay: Antimicrobial activity against Bacillus cereus MTCC 8372 after 24 hrs by microdilution method; conditions: MTCC 8372, 24 h
# Method in brief: (§2)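 The minimal inhibitory concentration was determined by dilution, alongside minimal bactericidal concentration for bacterial strains and minimal fungicidal concentration for fungal strains. Tests were run in six replicates, and the value is the mean of at least three determinations.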
# [7] = system: Bacillus cereus; assay: Antimicrobial activity against Bacillus cereus MTCC 8372 at 100 ug/ml after 24 hrs by disc diffusion method; conditions: MTCC 8372, 24 h, read-out: DIZ; method in brief: as §1
# [8] = system: Klebsiella pneumoniae; assay: Antimicrobial activity against Klebsiella pneumoniae MTCC 3384 at 100 ug/ml after 24 hrs by disc diffusion method; conditions: MTCC 3384, 24 h, read-out: DIZ; method in brief: as §1
# [9] = system: Fusarium oxysporum; assay: Antimicrobial activity against Fusarium oxysporum MTCC 284 at 100 ug/ml after 48 hrs by disc diffusion method; conditions: MTCC 284, 48 h, read-out: DIZ; method in brief: as §1
# [10] = system: Fusarium verticillioides; assay: Antimicrobial activity against Fusarium moniliforme MTCC 156 after 48 hrs by microdilution method; conditions: MTCC 156, 48 h; method in brief: as §2
# [11] = system: Aspergillus flavus; assay: Antimicrobial activity against Aspergillus flavus MTCC 873 at 50 ug/ml after 48 hrs by disc diffusion method; conditions: MTCC 873, 48 h, read-out: DIZ; method in brief: as §1
# [12] = system: Aspergillus niger; assay: Antimicrobial activity against Aspergillus niger MTCC 281 after 48 hrs by microdilution method; conditions: MTCC 281, 48 h; method in brief: as §2
# [13] = system: Fusarium oxysporum; assay: Antimicrobial activity against Fusarium oxysporum MTCC 284 after 48 hrs by microdilution method; conditions: MTCC 284, 48 h; method in brief: as §2
# [14] = system: Escherichia coli; assay: Antimicrobial activity against Escherichia coli MTCC 724 after 24 hrs by microdilution method; conditions: MTCC 724, 24 h; method in brief: as §2
# [15] = system: Klebsiella pneumoniae; assay: Antimicrobial activity against Klebsiella pneumoniae MTCC 3384 after 24 hrs by microdilution method; conditions: MTCC 3384, 24 h; method in brief: as §2
# [16] = system: Klebsiella pneumoniae; assay: Antimicrobial activity against Klebsiella pneumoniae MTCC 3384 at 50 ug/ml after 24 hrs by disc diffusion method; conditions: MTCC 3384, 24 h, read-out: DIZ; method in brief: as §1
# [17] = system: Escherichia coli; assay: Antimicrobial activity against Escherichia coli MTCC 724 at 100 ug/ml after 24 hrs by disc diffusion method; conditions: MTCC 724, 24 h, read-out: DIZ; method in brief: as §1
# [18] = system: Fusarium oxysporum; assay: Antimicrobial activity against Fusarium oxysporum MTCC 284 at 50 ug/ml after 48 hrs by disc diffusion method; conditions: MTCC 284, 48 h, read-out: DIZ; method in brief: as §1
# [19] = system: Staphylococcus aureus; assay: Antimicrobial activity against Staphylococcus aureus MTCC 96 after 24 hrs by microdilution method; conditions: MTCC 96, 24 h; method in brief: as §2
# [20] = system: Aspergillus flavus; assay: Antimicrobial activity against Aspergillus flavus MTCC 873 after 48 hrs by microdilution method; conditions: MTCC 873, 48 h; method in brief: as §2
# [21] = system: Fusarium verticillioides; assay: Antimicrobial activity against Fusarium moniliforme MTCC 156 at 100 ug/ml after 48 hrs by disc diffusion method; conditions: MTCC 156, 48 h, read-out: DIZ; method in brief: as §1
# [22] = system: Fusarium verticillioides; assay: Antimicrobial activity against Fusarium moniliforme MTCC 156 at 50 ug/ml after 48 hrs by disc diffusion method; conditions: MTCC 156, 48 h, read-out: DIZ; method in brief: as §1
# [23] = system: Aspergillus niger; assay: Antimicrobial activity against Aspergillus niger MTCC 281 at 100 ug/ml after 48 hrs by disc diffusion method; conditions: MTCC 281, 48 h, read-out: DIZ; method in brief: as §1
# [24] = system: Aspergillus flavus; assay: Antimicrobial activity against Aspergillus flavus MTCC 873 at 100 ug/ml after 48 hrs by disc diffusion method; conditions: MTCC 873, 48 h, read-out: DIZ; method in brief: as §1
smiles,measurement,setting,value
Cc1c(-c2nnc(-c3ccccc3)o2)c(-c2ccc(Cl)cc2)nn1-c1ccccc1,zone of inhibition at 50 µg/mL,[1],11 mm
same,zone of inhibition at 100 µg/mL,[2],10 mm
same,zone of inhibition at 50 µg/mL,[3],8 mm
same,zone of inhibition at 50 µg/mL,[4],6 mm
same,zone of inhibition at 50 µg/mL,[5],5 mm
same,MBC,[6],240 µg/mL
same,MIC,[6],40 µg/mL
same,zone of inhibition at 100 µg/mL,[7],10 mm
same,zone of inhibition at 100 µg/mL,[8],9 mm
same,zone of inhibition at 100 µg/mL,[9],22 mm
same,MFC,[10],270 µg/mL
same,MIC,[10],40 µg/mL
same,zone of inhibition at 50 µg/mL,[11],6 mm
same,MFC,[12],275 µg/mL
same,MIC,[12],50 µg/mL
same,MFC,[13],215 µg/mL
same,MIC,[13],30 µg/mL
same,MBC,[14],250 µg/mL
same,MIC,[14],40 µg/mL
same,MBC,[15],250 µg/mL
same,MIC,[15],50 µg/mL
same,zone of inhibition at 50 µg/mL,[16],5 mm
same,zone of inhibition at 100 µg/mL,[17],18 mm
same,zone of inhibition at 50 µg/mL,[18],14 mm
same,MBC,[19],250 µg/mL
same,MIC,[19],50 µg/mL
same,MFC,[20],275 µg/mL
same,MIC,[20],50 µg/mL
same,zone of inhibition at 100 µg/mL,[21],8 mm
same,zone of inhibition at 50 µg/mL,[22],5 mm
same,zone of inhibition at 100 µg/mL,[23],10 mm
same,zone of inhibition at 100 µg/mL,[24],10 mm
Cc1c(-c2nnc(-c3ccccc3)o2)c(-c2ccccc2)nn1-c1ccccc1,zone of inhibition at 50 µg/mL,[1],5 mm
same,zone of inhibition at 100 µg/mL,[2],7 mm
same,zone of inhibition at 50 µg/mL,[3],5 mm
same,zone of inhibition at 50 µg/mL,[4],5 mm
same,zone of inhibition at 50 µg/mL,[5],6 mm
same,MBC,[6],230 µg/mL
same,MIC,[6],35 µg/mL
same,zone of inhibition at 100 µg/mL,[7],9 mm
same,zone of inhibition at 100 µg/mL,[8],14 mm
same,zone of inhibition at 100 µg/mL,[9],8 mm
same,MFC,[10],290 µg/mL
same,MIC,[10],55 µg/mL
same,zone of inhibition at 50 µg/mL,[11],4 mm
same,MFC,[12],270 µg/mL
same,MIC,[12],45 µg/mL
same,MFC,[13],275 µg/mL
same,MIC,[13],50 µg/mL
same,MBC,[14],260 µg/mL
same,MIC,[14],40 µg/mL
same,MBC,[15],220 µg/mL
same,MIC,[15],30 µg/mL
same,zone of inhibition at 50 µg/mL,[16],6 mm
same,zone of inhibition at 100 µg/mL,[17],6 mm
same,zone of inhibition at 50 µg/mL,[18],3 mm
same,MBC,[19],240 µg/mL
same,MIC,[19],35 µg/mL
same,MFC,[20],280 µg/mL
same,MIC,[20],40 µg/mL
same,zone of inhibition at 100 µg/mL,[21],6 mm
same,zone of inhibition at 50 µg/mL,[22],4 mm
same,zone of inhibition at 100 µg/mL,[23],8 mm
same,zone of inhibition at 100 µg/mL,[24],8 mm
